# TRPC4 agonist: opens the mouse TRPC4 cation channel. Q9QUQ5. HEK293 TRPC4beta/mu-opioid, Fluo4 calcium fluorescence; hits give high values. B-score at 10 µM. actives 0.49% (n = 310,000). AID 2237;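 active = B-score above 5 SD of library B-scores, and initial fluorescence ratio not above library mean plus 5 SD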;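 also: positive B-score marks a calcium rise read as TRPC4 activation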
#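 Assay system: HEK293 stable line with TRPC4beta plus mu-opioid receptor; schedule: 45 min room-temperature Fluo4 loading, 110 s read; technique: kinetic Fluo4 calcium fluorescence; evaluation: integrated baseline-normalised fluorescence ratio, converted to per-well B score; controls: buffer (low) and maximal DAMGO (high)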
# TRPC4 inh: blocks the mouse TRPC4 cation channel; actives 0.39% (n = 300,000); AID 2247; HEK293 TRPC4beta/mu-opioid, DAMGO-evoked Fluo4 calcium flux; hits give low values; Q9QUQ5; B-score at 10 µM;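 active = B-score over 3 SD under the library average, no early fluorescence shift, positive overall ratio signal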
#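 Material: HEK293 cells with stable TRPC4beta plus mu-opioid receptor expression / Probe or stimulus: DAMGO in two steps, submaximal then maximal / Compound: single concentration per test compound / Technique: kinetic Fluo4 fluorescence imaging of calcium influx / Read-out: per-well B score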
# TRPC4 potent: allosteric potentiators of mouse TRPC4 channel; B-score at 10 µM; HEK293 TRPC4beta/mu-opioid, DAMGO EC20, Fluo-4 Ca2+ flux; hits give high values; actives 0.42% (n = 310,000); Q9QUQ5;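 active = B-score of calcium response area above 5 SD of library B-scores, with initial fluorescence ratio within 5 SD of library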;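 also: B-score of integrated fluorescence ratio over time as area under calcium response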
# TRPC6 act: activates the mouse TRPC6 cation channel | actives 0.13% (n = 310,000) | B-score at 10 µM | HEK293-TRPC6 membrane potential dye fluorescence; hits give high values | AID 2550 | Q61143;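 active = B-score of the integrated fluorescence ratio above library mean plus 3 SD, and starting fluorescence ratio within library mean plus 5 SD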;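 also: higher score means more depolarization so channel activation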
# Target sequence (Q61143 whole entry, looked up): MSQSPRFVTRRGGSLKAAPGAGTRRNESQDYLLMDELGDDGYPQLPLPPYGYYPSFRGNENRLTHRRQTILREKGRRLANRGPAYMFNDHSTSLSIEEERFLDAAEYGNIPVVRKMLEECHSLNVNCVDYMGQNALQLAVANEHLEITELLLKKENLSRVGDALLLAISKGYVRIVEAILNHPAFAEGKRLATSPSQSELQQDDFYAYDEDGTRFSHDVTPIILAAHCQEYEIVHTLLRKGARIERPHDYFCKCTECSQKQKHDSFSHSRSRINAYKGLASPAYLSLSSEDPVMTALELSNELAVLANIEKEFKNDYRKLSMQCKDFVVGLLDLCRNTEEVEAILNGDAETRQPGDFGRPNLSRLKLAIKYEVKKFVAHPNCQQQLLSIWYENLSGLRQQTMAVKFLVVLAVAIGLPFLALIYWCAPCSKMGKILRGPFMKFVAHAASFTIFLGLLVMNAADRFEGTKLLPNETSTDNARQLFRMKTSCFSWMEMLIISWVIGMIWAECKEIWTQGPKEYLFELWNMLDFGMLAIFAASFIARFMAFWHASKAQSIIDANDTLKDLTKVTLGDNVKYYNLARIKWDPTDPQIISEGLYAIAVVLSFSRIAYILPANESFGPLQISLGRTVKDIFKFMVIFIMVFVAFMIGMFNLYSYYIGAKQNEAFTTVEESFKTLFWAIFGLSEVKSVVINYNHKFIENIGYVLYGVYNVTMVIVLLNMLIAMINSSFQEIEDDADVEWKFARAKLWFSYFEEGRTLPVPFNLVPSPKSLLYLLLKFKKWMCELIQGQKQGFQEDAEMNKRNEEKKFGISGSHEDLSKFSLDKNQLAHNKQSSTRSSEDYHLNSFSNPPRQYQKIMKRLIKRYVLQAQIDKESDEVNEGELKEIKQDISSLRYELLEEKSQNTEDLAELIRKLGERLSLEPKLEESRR
# TRPC6 inhibitor: inhibitors of mouse TRPC6 channel; actives 1.1% (n = 310,000); HEK293-TRPC6, membrane potential dye, ACh-evoked depolarization; hits give low values; B-score at 10 µM; Q61143; AID 2553;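 active = B-score under library mean minus 3 SD, initial fluorescence not abnormally high, positive integrated signal ratio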;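 also: B-score derived from integrated fluorescence ratio over the kinetic read; more negative B-score means stronger inhibition of depolarization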
# TRPC4 spec 2: second selectivity test of TRPC6 inhibitors: effect on mouse TRPC4; shares compounds with TRPC6 inhibitor; HEK293 TRPC4/MOR, membrane potential dye fluorescence; channel activated by saturating DAMGO dose; inhibition, % at 10 µM; actives 42% (n = 920);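 active = compounds whose fluorescence signal differed from control wells by over 3 SD, either direction, in both duplicate plates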
# TRPC4 spec: selectivity of TRPC6 inhibitors: effect on mouse TRPC4. shares compounds with TRPC6 inhibitor. HEK293 TRPC4/mu-opioid, membrane potential fluorescence. activity change, negative = inhibition, % at 10 µM. actives 61% (n = 920). AID 2777;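 active = rise or fall in signal beyond 3 SD of buffer-only wells in both replicate plates, either sign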;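 also: integrated kinetic ratio of fluorescence range over baseline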
# HEK293 MPD ctr 2-1: second counter-screen for TRPC6 inhibitors: parental HEK293 cells | shares compounds with TRPC6 inhibitor | actives 31% (n = 920) | parental HEK293 membrane potential dye fluorescence; maximal acetylcholine challenge after compound addition | signal change vs control, % at 10 µM;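 active = membrane potential signal moving either way by over 3 SD of the maximum-effect control, in both duplicate plates, meaning non-specific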
# HEK293 MPD ctr-1: counter-screen for TRPC6 inhibitors: effect in parental HEK293 cells; shares compounds with TRPC6 inhibitor; parental HEK293 membrane potential dye fluorescence; membrane potential signal change, % at 10 µM; actives 60% (n = 920);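 active = membrane potential signal shifting up or down by more than 3 SD of buffer-only wells, on both duplicate plates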
# HEK293 MPD ctr-2: parental HEK293 nonspecific activity of TRPC6 modulators | actives 51% (n = 2,400) | membrane potential dye fluorescence | membrane potential signal change, % at 10 µM | shares compounds with TRPC6 inhibitor;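 active = membrane potential signal moves up or down beyond 5 SD from buffer-only wells, on both duplicate plates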
# HEK293 MPD ctr 2-2: second check of TRPC6 modulator effects in parental HEK293 cells | shares compounds with TRPC6 inhibitor | membrane potential dye fluorescence; after compound, maximal acetylcholine stimulation | inhibition, % at 10 µM | actives 14% (n = 2,400) | AID 488926;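 active = membrane potential signal drops by more than 5 SD from the mean control signal, in both duplicate plates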;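 also: plate controls were acetylcholine ECmax control wells for no effect and buffer only wells for full effect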
# TRPC4 ctr mod: tests whether TRPC6 modulators also affect mouse TRPC4; shares compounds with TRPC6 inhibitor; AID 488927; percent change from control (negative = decrease, positive = increase), % at 10 µM; actives 69% (n = 2,400); HEK293 TRPC4/mu-opioid, membrane potential fluorescence;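 active = membrane potential signal moved up or down beyond 5 SD of buffer control wells, in both duplicate plates, actives on both sides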;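 also: plate controls were assay buffer wells for no effect and DAMGO maximal-effect wells for full effect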
# TRPC4/MOR inh 2: second selectivity test of TRPC6 modulators against mouse TRPC4. shares compounds with TRPC6 inhibitor. inhibition, % at 10 µM. actives 55% (n = 2,400). HEK293 TRPC4/mu-opioid, membrane potential dye fluorescence; stimulated with maximal-effect DAMGO. AID 488928;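 active = drop in membrane potential signal beyond 5 SD of the control wells in both duplicate plates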;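 also: TRPC4 counter screen for TRPC6 hits run under conditions tuned for TRPC6 not TRPC4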
# TRPC6 block conf: confirmation of mouse TRPC6 inhibitors. actives 43% (n = 3,300). HEK293-TRPC6, membrane potential dye, ACh-evoked depolarization. inhibition, % at 10 µM. shares compounds with TRPC6 inhibitor;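 active = fluorescence ratio falls more than 5 SD below the full-stimulation control mean, in both duplicate runs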;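 also: integrated fluorescence ratio of peak minus minimum over baseline after agonist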
# TRPC6 act conf: confirmation of mouse TRPC6 activators; shares compounds with TRPC6 inhibitor; activation, % at 10 µM; HEK293-TRPC6 membrane potential dye fluorescence, FDSS; actives 11% (n = 2,800);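 active = ratio signal rise beyond 5 SD above unstimulated control wells' mean, seen in both duplicate runs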;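 also: plate controls were buffer EC0 wells for no effect and acetylcholine ECmax response for full effect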
# Active calls of the source: *; i = inactive; / = no result given; ! = not active in a repeat. Shown are actives, neighbours in structure and some others; about 2.3% of the full set was active somewhere.
SMILES,TRPC4 agonist,TRPC4 inh,TRPC4 potent,TRPC6 act,TRPC6 inhibitor,HEK293 MPD ctr-2,HEK293 MPD ctr 2-2,TRPC4 ctr mod,TRPC4/MOR inh 2,TRPC6 block conf,TRPC6 act conf,others
O=C(COc1ccccc1)NC1CCCCCCC1,i,i,39*,i,-6*,102%*,i,77%*,i,i,/,
COCCNc1c(-c2cc3ccc(C)c(C)c3[nH]c2=O)nc2ccccn12,i,i,i,i,-5.1*,i,i,i,i,i,i,
Cc1cccc(C2=N/C(=C\c3cccs3)C(=O)O2)c1,i,i,i,i,i,/,/,/,/,/,/,
COc1ccccc1OCC(O)Cn1c(=N)n(Cc2ccccc2)c2ccccc21 (centres undefined),i,i,i,i,-6.4*,122%*,i,46%*,102%*,52%*,/,
CS(=O)(=O)NCCNc1ccc(Cl)cc1[N+](=O)[O-],i,i,i,i,i,/,/,/,/,/,/,
COc1ccc(CN(C)C(=O)c2ccc(NS(=O)(=O)c3ccc(F)cc3)cc2)c(OC)c1OC,i,i,i,i,i,/,/,/,/,/,/,
O=[N+]([O-])c1cc(/C=N/n2cnnc2)ccc1N1CCCC1,i,i,i,i,-5.2*,-76%*,i,-15%*,i,i,i,
CCOc1ccc(NC(=O)CC2C(=O)N(CC)C(=S)N2CCN2CCOCC2)cc1 (centres undefined),i,i,i,i,i,/,/,/,/,/,/,
CN(CCOc1ccccc1)C(=O)C1CCC(=O)N(CCCN2CCCC2=O)C1 (centres undefined),i,i,i,i,i,/,/,/,/,/,/,
CN1CCN(S(=O)(=O)c2ccc(NC(=O)c3cccc(S(=O)(=O)N4CCCC4)c3)cc2)CC1,i,i,i,i,-5.5*,i,i,i,i,i,i,
O=C(O)c1ccc(S(=O)(=O)N2CCSCC2)cc1,i,i,i,i,i,/,/,/,/,/,/,
Cc1cccc(C(=O)NCC(c2ccco2)N(C)C)c1 (centres undefined),i,i,i,i,i,/,/,/,/,/,/,
CC(=O)c1cccc(NC(=O)C(C)OC(=O)c2cccc(-n3cnnn3)c2)c1 (centres undefined),i,i,i,i,i,/,/,/,/,/,/,
O=[N+]([O-])c1cnc2nc(-c3ccncc3)nn2c1O,i,i,i,i,i,/,/,/,/,/,/,
O=C1c2cccc3cccc(c23)C(=O)N1CCN1CCN(CC(O)COc2ccccc2)CC1 (centres undefined),i,i,i,i,-5.2*,i,i,i,i,i,i,
COc1ccc(CCN(C)C(=O)CSc2nc3ncc(Cl)cc3[nH]2)cc1OC,i,i,i,i,i,/,/,/,/,/,/,
CCOc1ccccc1NC(=O)c1csc(C)c1C,i,i,i,i,i,/,/,/,/,/,/,
N/C(=N\OC(=O)c1ccco1)c1cccc([N+](=O)[O-])c1,i,i,i,i,-5.3*,i,i,i,i,i,i,
Cc1cc(Nc2cccc(F)c2)n2c(n1)nc1ccccc12,i,i,i,i,i,/,/,/,/,/,/,
Cc1ccc(S(=O)(=O)N2CCN(C(=O)CCn3cncn3)CC2)cc1C,i,i,i,i,i,/,/,/,/,/,/,
CCN(CC)CCCOC(=O)C1(c2ccccc2)CCCC1,i,i,i,i,-9.1*,/,/,/,/,60%*,/,TRPC4 spec 2=i;TRPC4 spec=12%*;HEK293 MPD ctr 2-1=12%*;HEK293 MPD ctr-1=12%*
CCN(CC)S(=O)(=O)c1cccc(NC(=O)COC(=O)C2CC3C=CC2C3)c1 (centres undefined),i,i,i,i,i,/,/,/,/,/,/,
Cc1nnc(-c2ccccc2)c(=O)n1/N=C/c1c(O)ccc2ccccc12,i,i,i,i,-7.3*,/,/,/,/,80%*,/,TRPC4 spec 2=68%*;TRPC4 spec=23%*;HEK293 MPD ctr 2-1=-242%*;HEK293 MPD ctr-1=8.7%*
Cc1ccc(-c2[nH]c3ccccc3c2SCCN)cc1,i,-7*,i,i,-6.7*,/,/,/,/,i,i,TRPC4 spec 2=36%*;TRPC4 spec=-12%*;HEK293 MPD ctr 2-1=i;HEK293 MPD ctr-1=-296%*
CN(C)c1cc[n+](CC[n+]2ccc(N(C)C)cc2)cc1,i,i,i,i,-5.5*,-234%*,i,-42%*,40%*,52%*,i,
Cc1ccc(S(=O)(=O)N2CCN(C(=O)CCc3nc4ccccc4c(=O)[nH]3)CC2)c(C)c1,i,i,i,i,i,/,/,/,/,/,/,
Cc1ccccc1-n1c(SCC(=O)O)nc2sc3c(c2c1=O)CCCC3,i,i,i,i,i,/,/,/,/,/,/,
COc1cc(OC)c(C(=O)Nc2ccncc2)cc1OC,i,i,i,i,-5.1*,i,72%*,-8.5%*,36%*,46%*,i,
CC[N+](C)(C)CC/C=C1/c2ccccc2Sc2ccc(Cl)cc21,i,i,i,i,-8.8*,/,/,/,/,79%*,i,TRPC4 spec 2=i;TRPC4 spec=-11%*;HEK293 MPD ctr 2-1=i;HEK293 MPD ctr-1=i
CCOC(=O)C1CCCN(C(=S)Nc2cccc(Cl)c2)C1 (centres undefined),i,i,i,i,i,/,/,/,/,/,/,
